Screening results (PubChem)
An excerpt weighted towards active compounds, which were near 2.3% of everything screened.
TRPC4 PAM – allosteric potentiators of mouse TRPC4 channel; Q9QUQ5; HEK293 TRPC4beta/mu-opioid, DAMGO EC20, Fluo-4 Ca2+ flux; active compounds read high; B-score at 10 µM; 0.42% of 310,000 active; AID 2227;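 active = B-score of calcium response area above 5 SD of library B-scores, with initial fluorescence ratio within 5 SD of library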;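 also: B-score of integrated fluorescence ratio over time as area under calcium response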
FID counter – fluorescent intercalator displacement, NS3 helicase counter-screen. inhibition, % at 7.9 µM. DNA fluorescent intercalator displacement, fluorescence. 0.17% of 290,000 active. AID 1845; in the data active = inhibition above about 37%;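 also: 0% = vehicle and 100% = reference compound; higher means more ethidium bromide displaced from hairpin DNA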
TRPC4 block – inhibitors of mouse TRPC4 channel; HEK293 TRPC4beta/mu-opioid, DAMGO-evoked Fluo4 calcium flux; active compounds read low; B-score at 10 µM; 0.39% of 300,000 active; Q9QUQ5;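 active = B-score over 3 SD under the library average, no early fluorescence shift, positive overall ratio signal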
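System: stable TRPC4beta/mu-opioid receptor HEK293 cells; Dosing: single-point compound dosing; Measured by: Fluo4 Ca2+ flux fluorescence; Read-out basis: per-well B score of integrated baseline-normalized Fluo4 ratio.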
TRPC6 inh – mouse TRPC6 channel inhibition; Q61143; HEK293-TRPC6, membrane potential dye, ACh-evoked depolarization; active compounds read low; B-score at 10 µM; 1.1% of 310,000 active;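 active = B-score under library mean minus 3 SD, initial fluorescence not abnormally high, positive integrated signal ratio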;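 also: B-score derived from integrated fluorescence ratio over the kinetic read; more negative B-score means stronger inhibition of depolarization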
TRPC6 activator – activators of mouse TRPC6 channel | Q61143 | HEK293-TRPC6 membrane potential dye fluorescence; active compounds read high | B-score at 10 µM | 0.13% of 310,000 active | AID 2550;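 active = B-score of the integrated fluorescence ratio above library mean plus 3 SD, and starting fluorescence ratio within library mean plus 5 SD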;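 also: higher score means more depolarization so channel activation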
TRPC4 act – activators of mouse TRPC4 channel | Q9QUQ5 | HEK293 TRPC4beta/mu-opioid, Fluo4 calcium fluorescence; active compounds read high | B-score at 10 µM | 0.49% of 310,000 active | AID 2237;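 active = B-score above 5 SD of library B-scores, and initial fluorescence ratio not above library mean plus 5 SD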;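 also: positive B-score marks a calcium rise read as TRPC4 activation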
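Material: TRPC4beta and mu-opioid receptor HEK293 stable cells | Incubation: 45 min room-temperature Fluo4 loading, 110 s read | Detection: Kinetic Fluo4 calcium fluorescence | Measure: Integrated baseline-normalised fluorescence ratio, converted to per-well B score | Benchmarks: Low control buffer alone, high control maximal DAMGO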
An asterisk follows results filed as active.

What do the screens show for `O=C(c1ccc(N2CCN(C(=O)c3ccc(F)cc3F)CC2)cc1)c1cccc(F)c1`?
TRPC4 PAM: inactive; FID counter: -41; TRPC4 block: inactive; TRPC6 inh: inactive; TRPC6 activator: inactive; TRPC4 act: inactive

Results for COc1cccc(CNC(=O)CCC2CCCN(c3cc(C)nc(N(C)C)n3)C2)c1 (configuration not stated) ?
TRPC4 PAM: inactive; FID counter: 8; TRPC4 block: -6*; TRPC6 inh: inactive; TRPC6 activator: inactive; TRPC4 act: inactive

Results for COc1ccc(C(OCC(O)CNC(C)c2ccccc2)c2ccc(OC)cc2)cc1 (configuration not stated) ?
TRPC4 PAM: inactive; FID counter: 25; TRPC4 block: inactive; TRPC6 inh: inactive; TRPC6 activator: inactive; TRPC4 act: inactive

How did CCCCc1ccc(NC(=O)CSc2nnc(C)c(=O)n2N)cc1 do in these assays?
TRPC4 PAM: 24*; FID counter: -23; TRPC4 block: inactive; TRPC6 inh: inactive; TRPC6 activator: inactive; TRPC4 act: inactive

Results for CC(=O)c1ccc(N2CCN(CC(O)COC(c3ccccc3)c3ccccc3)CC2)cc1 (configuration not stated) ?
TRPC4 PAM: 11*; FID counter: 5; TRPC4 block: inactive; TRPC6 inh: inactive; TRPC6 activator: inactive; TRPC4 act: inactive

How did CN1CCN(c2ccc(Cl)cc2NC(=O)CC2OC(=O)c3ccccc32)CC1 (configuration not stated) do in these assays?
TRPC4 PAM: 23*; TRPC4 block: inactive; TRPC6 inh: inactive; TRPC6 activator: inactive; TRPC4 act: inactive

What do the screens show for `Cc1cc(C(=O)CSc2nnc(-c3ccc(Cl)cc3)n2C)c(C)n1CC1CCCO1` (configuration not stated)?
TRPC4 PAM: inactive; FID counter: -32; TRPC4 block: inactive; TRPC6 inh: inactive; TRPC6 activator: inactive; TRPC4 act: inactive

Results for O=S1(=O)N=C(N(CCO)/N=C/c2ccc(Br)cc2)c2ccccc21 ?
TRPC4 PAM: inactive; FID counter: -23; TRPC4 block: inactive; TRPC6 inh: inactive; TRPC6 activator: inactive; TRPC4 act: inactive

What do the screens show for `COc1ccc(-c2nn(-c3ccccc3)cc2C(=O)N2c3ccc(C)cc3C3CN(C)CCC32)cc1` (configuration not stated)?
TRPC4 PAM: 15*; FID counter: 17; TRPC4 block: inactive; TRPC6 inh: inactive; TRPC6 activator: inactive; TRPC4 act: inactive

Results for O=[N+]([O-])c1ccc(CN2CCC(Cc3ccccc3)CC2)cc1 ?
TRPC4 PAM: inactive; FID counter: 10; TRPC4 block: inactive; TRPC6 inh: inactive; TRPC6 activator: inactive; TRPC4 act: inactive

Results for CCN1CCCC1CNCc1cccc(OC)c1OCc1ccc(F)cc1 (configuration not stated) ?
TRPC4 PAM: inactive; FID counter: 27; TRPC4 block: inactive; TRPC6 inh: inactive; TRPC6 activator: inactive; TRPC4 act: 58*

Results for Clc1ccc(-c2c[n+](Cc3ccc(Br)cc3)c3n2CCCCC3)cc1 ?
TRPC4 PAM: inactive; FID counter: 18; TRPC4 block: inactive; TRPC6 inh: inactive; TRPC6 activator: inactive; TRPC4 act: inactive

What do the screens show for `COc1ccc(C(=O)C2CCCN(C(=O)c3cccc(N4CCCC4=O)c3)C2)cc1OC` (configuration not stated)?
TRPC4 PAM: inactive; FID counter: -34; TRPC4 block: inactive; TRPC6 inh: inactive; TRPC6 activator: inactive; TRPC4 act: inactive

How did OCCC1CN(Cc2cccn2-c2cccnc2)CCN1CCc1ccccc1 (configuration not stated) do in these assays?
TRPC4 PAM: inactive; FID counter: 8; TRPC4 block: -5*; TRPC6 inh: inactive; TRPC6 activator: inactive; TRPC4 act: inactive

What do the screens show for `CCOc1cc(CNCc2ccccc2)ccc1OCc1ccc(Cl)cc1`?
TRPC4 PAM: inactive; FID counter: 46*; TRPC4 block: inactive; TRPC6 inh: inactive; TRPC6 activator: inactive; TRPC4 act: inactive

Results for COc1ccc(N2CCN(C(=O)[C@@H](NC(=O)c3ccccc3Cl)C(C)C)CC2)cc1 ?
TRPC4 PAM: inactive; FID counter: -30; TRPC4 block: inactive; TRPC6 inh: inactive; TRPC6 activator: inactive; TRPC4 act: inactive

How did COc1ccccc1C(=O)N(CCC1CCCN1C)c1nc2ccccc2s1 (configuration not stated) do in these assays?
TRPC4 PAM: inactive; FID counter: 42*; TRPC4 block: inactive; TRPC6 inh: inactive; TRPC6 activator: inactive; TRPC4 act: inactive

Results for C(=N\Nc1ncnc2sc3c(c12)CCC3)/c1ccncc1 ?
TRPC4 PAM: inactive; FID counter: -9; TRPC4 block: inactive; TRPC6 inh: inactive; TRPC6 activator: inactive; TRPC4 act: inactive
